Compound activity deposited in PubChem by several laboratories.
The list is not random: actives were taken first. Their share in the collection is about 3.8%.
RGS4 block: inhibitors of human RGS4; HEK293 M3R/RGS4 inducible, Fluo-4 calcium flux; hits give high values; triggered by carbachol at its EC20; B-score at 10 µM; 310,000 tested, 0.45% active; AID 463165;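 active = B-score, a plate-corrected calcium signal, over three deviations above library mean, with baseline fluorescence within five deviations of library mean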;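 also: RGS4 expression induced by doxycycline in cells with stable M3 receptor; B-score is computed from the integrated fluorescence ratio over baseline after carbachol; higher B-score means a larger calcium signal and so more RGS4 inhibition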
Target sequence (P49798 whole entry, looked up): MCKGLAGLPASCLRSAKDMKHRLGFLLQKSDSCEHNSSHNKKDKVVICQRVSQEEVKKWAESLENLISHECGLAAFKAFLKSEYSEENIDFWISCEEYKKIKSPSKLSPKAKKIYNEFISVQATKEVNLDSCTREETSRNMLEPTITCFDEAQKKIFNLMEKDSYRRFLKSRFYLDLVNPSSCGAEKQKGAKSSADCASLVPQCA
Lipid droplet: hepatic lipid droplet formation modulation; AML12 mouse hepatocytes, oleate lipid droplets, BODIPY imaging; 240,000 tested, 0.4% active; inhibition, % at 6.5 µM; AID 1656;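 active = lipid droplet intensity inhibited by at least 50%, with more than 500 cells counted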
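material = mouse AML12 hepatocyte cell line, fixed after treatment | also added = 100 µM oleic acid challenge | doses = compound at 6.5 µM only | schedule = overnight exposure | technique = Image-based BODIPY and DAPI two-channel analysis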
MrgX1 antagonist: human MrgX1 receptor antagonism, primary screen; Q96LB2; B-score at 10 µM; MRGX1-HEK293 calcium flux, Fluo-4, BAM8-22 antagonism; hits give low values; AID 588676; 310,000 tested, 1.3% active;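 active = calcium-response B-score plate-corrected more than 3 library SD below zero, starting fluorescence within 5 deviations, no agonist response on first addition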;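 also: peak minus trough fluorescence over baseline after final BAM8-22 challenge near maximal dose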
Target sequence (Q96LB2 whole entry, looked up): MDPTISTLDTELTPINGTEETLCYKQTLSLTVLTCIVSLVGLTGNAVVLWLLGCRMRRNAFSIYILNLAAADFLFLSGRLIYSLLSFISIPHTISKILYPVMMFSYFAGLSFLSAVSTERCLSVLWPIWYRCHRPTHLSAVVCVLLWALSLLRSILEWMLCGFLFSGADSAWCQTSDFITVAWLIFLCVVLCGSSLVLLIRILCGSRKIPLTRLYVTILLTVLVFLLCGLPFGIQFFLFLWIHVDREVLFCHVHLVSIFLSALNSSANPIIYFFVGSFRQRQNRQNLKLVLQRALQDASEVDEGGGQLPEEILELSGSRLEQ
MrgX1 agonist: agonists of human MrgX1 receptor; B-score at 10 µM; 310,000 tested, 0.44% active; AID 588627; MrgX1-HEK293 cells, Fluo-4 calcium fluorescence, agonist mode; hits give high values; Q96LB2;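 active = calcium response B-score plate-corrected fluorescence ratio at least 3 library SD, with starting fluorescence B-score inside 5 SD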
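Test system: HEK293 cells stably expressing human MrgX1 receptor; amount: 15,000 cells per well; doses: compound delivered in addition one of three; times: overnight plating before 1 h dye loading; detection: Fluo-4 NW calcium-flux fluorescence, kinetic read; read-out basis: B-scored fluorescence response ratio; controls: positive and negative controls per plate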
RGS4 act: RGS4 potentiation or activation. AID 463111. HEK293 M3R/inducible RGS4, carbachol calcium flux Fluo4; hits give low values. 310,000 tested, 0.92% active. B-score at 10 µM;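 active = B-score of the integrated calcium signal more than 4 SD below the library mean, with starting fluorescence not abnormally high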;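 also: negative B-score means reduced calcium response which marks RGS4 activation or potentiation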
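test system = M3R-expressing HEK293 line, RGS4 induced by doxycycline | probe or stimulus = carbachol at ECmax as muscarinic agonist stimulus | timing = dye loading 30 min 37 °C, buffer rest 30 min RT | signal = calcium dye Fluo4 fluorescence | evaluation = B score from integrated fluorescence ratio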
MrgX1 PAM: allosterically activates human MrgX1 receptor signaling; Q96LB2; MrgX1-HEK293, Fluo-4 calcium flux, FDSS; hits give high values; B-score at 10 µM; 310,000 tested, 0.63% active; AID 588675;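 active = plate-corrected calcium response at least 3 library SD above typical, normal starting fluorescence, not activating the receptor alone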;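 also: compound read alongside a low EC10 to EC30 dose of BAM8-22 agonist; peak minus trough fluorescence over baseline measured at the second addition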
MrgX1 allo conf: confirmation of human MrgX1 receptor positive allosteric modulators. MrgX1-HEK293, Fluo-4 calcium fluorescence, FDSS. 1,200 tested, 13% active. shares compounds with MrgX1 PAM. AID 602413. activation (ratio percentage), % at 10 µM;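 active = ratio at least 3 SD above the weak peptide control, stable starting fluorescence, no direct agonism earlier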;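 also: compound followed by low BAM8-22 agonist challenge near EC20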
MrgX1 antag conf: human MrgX1 receptor antagonism, re-confirmation screen; shares compounds with MrgX1 antagonist; AID 602420; remaining BAM8-22 calcium response % of control (hits give low values), % at 10 µM; MrgX1-HEK293, BAM8-22 calcium flux, Fluo-4; hits give low values; 2,300 tested, 19% active;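 active = remaining agonist calcium response no higher than 100% minus 3 SD of agonist-only control wells, with starting fluorescence near control levels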;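 also: agonist BAM8-22 given at a near maximal EC90 to ECmax level; peak minus minimum fluorescence divided by baseline after agonist addition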
HEK293 Ca flux: counter-screen for MrgX1 antagonists: effect in parental HEK293 cells. Fluo-4 calcium fluorescence, FDSS. shares compounds with MrgX1 antagonist. 4,000 tested, 2% active. fluorescence ratio F(max-min)/F0 at 10 µM. AID 624111;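 active = duplicate-averaged calcium fluorescence ratio at least three times the standard deviation of buffer wells, a nonspecific response in parental cells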
HEK293 Ca counter: counter-screen for MrgX1 allosteric activators: effect in parental HEK293 cells | fluorescence ratio F(max-min)/F0 at 10 µM | parental HEK293 calcium flux, Fluo-4 fluorescence ratio; hits give high values | shares compounds with MrgX1 antagonist | 4,000 tested, 0.4% active;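 active = calcium fluorescence ratio, averaged over duplicates, at least 3 SD of the buffer-well ratio, meaning a nonspecific response in receptor-free cells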;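 also: untransfected parental HEK293 lacking MrgX1 used as counterscreen for MrgX1 allosteric activators; fluorescence change taken during the second addition on a kinetic imager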
HEK293 Ca cntr2: counter-screen for MrgX1 activators: effect in parental HEK293 cells | AID 624115 | 4,000 tested, 8.7% active | fluorescence ratio F(max-min)/F0 at 10 µM | shares compounds with MrgX1 antagonist | Fluo-4 calcium fluorescence (FDSS); hits give high values;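 active = calcium fluorescence ratio at least three times the spread of buffer wells, meaning a non-specific response in parental cells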
Numbers without * were called inactive; i = inactive; . = not tested or not shown.

SMILES	RGS4 block	Lipid droplet	MrgX1 antagonist	MrgX1 agonist	RGS4 act	MrgX1 PAM	MrgX1 allo conf	HEK293 Ca flux	HEK293 Ca counter	HEK293 Ca cntr2	others
CC1CCCCN1CC(=O)Nc1ccc2c(c1)OC(F)(F)O2 (stereo not drawn)	i	-12	i	i	i	i	.	.	.	.
N#CC1=C(N)Oc2c(ccc3ccccc23)C1c1ccsc1 (stereo not drawn)	i	.	i	i	i	14*	i	i	i	i
CC(=O)Cc1nsc(NC(=O)c2ccc(-c3cc(Cl)ccc3Cl)o2)n1	i	2	i	i	i	40*	32%*	i	i	i
Cc1cc(C)n(C(C)CC(=O)Nc2ccc3c(c2)OCO3)n1 (stereo not drawn)	i	3	i	i	i	i	.	.	.	.
COc1cc(CNn2cn[nH]c2=S)cc(Br)c1OCc1ccccc1F	i	0	i	i	i	6.5*	i	i	i	i
Cc1ccc(-n2cnc3cc(NCc4cccs4)ccc32)cc1	i	-10	i	i	i	9.8*	i	i	i	i
CC(C)S(=O)(=O)c1cnc(N2CCOCC2)nc1N	i	6	i	i	i	16*	i	i	i	i
N#CCSc1nnc(COc2ccc3ccccc3c2)o1	i	.	i	i	i	25*	i	i	i	i
Cc1ccc(NC(=O)c2cncc(Br)c2)nc1	i	14	i	i	i	i	.	.	.	.
COc1ccc(OC)c2sc(N(CCN(C)C)C(=O)c3cc(Cl)sc3Cl)nc12	i	-4	i	i	i	21*	i	i	i	i
COc1ccc(C2=CC(c3ccc(F)cc3)n3nnnc3N2)cc1 (stereo not drawn)	i	.	i	i	i	7*	i	i	i	i
COC(=O)c1ccc(CSc2nnc(NC(=O)C3CC(=O)N(c4ccc5c(c4)OCCO5)C3)s2)cc1 (stereo not drawn)	i	-5	i	i	i	i	.	.	.	.
CSCCC(NS(=O)(=O)c1ccc(Cl)cc1)C(=O)O (stereo not drawn)	i	23	i	i	i	11*	i	i	i	i
Cc1ccc(NC(=O)Nc2ccc3c(c2)CCC3)cc1C	i	-12	i	i	i	i	.	.	.	.
Cc1ccc2nc(C(O)C(O)c3nc4ccc(C)cc4[nH]3)[nH]c2c1 (stereo not drawn)	i	-34	i	i	i	i	.	.	.	.
COc1ccc([C@H](C)NC[C@H](O)c2ccc(O)c(NC=O)c2)cc1	i	-10	i	i	i	i	.	.	.	.
Cc1ccc(C)c(N(CC(=O)NCc2ccco2)C(=O)CNS(=O)(=O)c2ccc(F)cc2)c1	i	-5	i	i	i	i	.	.	.	.
NC1=NC[C@H](Cc2ccc(O)cc2)N1CCc1cccc2ccccc12	i	.	-12*	i	i	9.6*	i	i	i	i	MrgX1 antag conf=i
COc1ccc2c(c1)cc(C)c1nnc(SCC(=O)N(C)c3nc(-c4ccccc4)cs3)n12	i	.	i	i	i	20*	i	i	i	i
COc1ccc([N+](=O)[O-])cc1NC(=O)C(C)N(C)Cc1cccc(OC)c1OC (stereo not drawn)	i	-3	i	i	i	i	.	.	.	.
c1ccc2c(c1)nc(N1CCOCC1)c1ccccc12	i	8	i	i	i	i	.	.	.	.
O=C(Nc1ccc(C(=O)N2CCOCC2)cc1)Nc1cccc2ccccc12	i	40	i	i	i	i	.	.	.	.
CN(C)c1c2ccccc2nc2c(F)c(F)c(F)c(F)c12	i	14	i	i	i	i	.	.	.	.
Nc1ccccc1C(=O)NC12CC3CC(CC(C3)C1)C2	i	0	i	i	i	10*	i	i	i	i
COc1ccc(COc2ccccc2C(=O)Nc2ccccn2)cc1[N+](=O)[O-]	i	8	i	i	i	i	.	.	.	.
SMILES	RGS4 block	Lipid droplet	MrgX1 antagonist	MrgX1 agonist	RGS4 act	MrgX1 PAM	MrgX1 allo conf	HEK293 Ca flux	HEK293 Ca counter	HEK293 Ca cntr2	others
CC1(C)CC(=O)C(N=Nc2ccc(S(=O)(=O)N3CCOCC3)cc2)=C(O)C1	i	4	i	i	i	i	.	.	.	.
CCCc1cc(N2CCOCC2)n2ncc(-c3ccccc3)c2n1	i	27	i	i	i	i	.	.	.	.
O=C(CSC1=NCCN1)NC(c1ccccc1)c1ccccc1	i	1	i	i	i	13*	i	i	i	i
Cc1ccc(/C=C(\CCC(=O)O)c2nc3ccccc3s2)cc1[N+](=O)[O-]	i	20	i	i	i	i	.	.	.	.
COc1ccc(S(=O)(=O)NNC(=O)C23CC4CC(CC(C4)C2)C3)cc1[N+](=O)[O-]	i	.	i	i	i	i	.	.	.	.
Cc1ccc(S(=O)(=O)N2CCCC2C(=O)OCC(=O)Nc2ccc3c(c2)OCO3)cc1 (stereo not drawn)	i	.	i	i	i	17*	i	i	i	i
O=C1CC2(CCCC2)Oc2ccccc21	i	.	i	i	i	i	.	.	.	.
O=C(CSc1nnc(-c2ccc(O)cc2)o1)Nc1ccccc1Br	i	-1	i	i	i	i	.	.	.	.
COc1ccc(CC(=O)NC(=S)Nc2cccc(CO)c2)cc1	i	.	i	i	i	7.2*	i	i	i	i
O=C(c1ccc(N2CCN(C3CC(=O)N(Cc4cccs4)C3=O)CC2)cc1)c1cccnc1 (stereo not drawn)	i	3	-5.1*	i	i	9*	3.0%*	i	i	i	MrgX1 antag conf=84%*
O=C1c2cccc(OCC(=O)N3CCCc4ccccc43)c2CCN1Cc1cccnc1	i	5	i	i	i	18*	i	i	i	i
